Data as given in ChEMBL document CHEMBL4316593 (Eur J Med Chem, 2019).
The source made the active and inactive calls. The rule behind the calls is not given here.

Key:
U-87 MG [1] = assay: Cytotoxicity against human U87 cells assessed as reduction in cell proliferation by phase contrast microscopic analysis; format: functional, cell-based; settings: U-87MG ATCC
LN-229 [2] = assay: Cell cycle arrest in human LN229 cells assessed as decrease in accumulation at S-phase at cytotoxic IC50 measured after 48 hrs by propidium iodide staining based fluorescence cell imaging analysis; format: functional
How it was run: (§1)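 Cell cycle by PI staining. Cells seeded at 1×10^6 and grown overnight at 37°C, 5% CO₂, then exposed for 48hrs at their IC₅₀ concentration, with DMSO and cisplatin controls. Cells were trypsinized, washed in cold PBS and fixed in 70% ethanol at 4°C for 30 min. They were stained with PI in Triton X-100/RNase for 15 min at 37°C and imaged by fluorescence microscopy. Reported as mean ± S.E.M of triplicates.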

LN-229 [3] = assay: Cell cycle arrest in human LN229 cells assessed as decrease in accumulation at G2/M-phase at cytotoxic IC50 measured after 48 hrs by propidium iodide staining based fluorescence cell imaging analysis; format: functional; how it was run: as §1
U-87 MG [4] = assay: Cell cycle arrest in human U87 cells assessed as change in GADD45B gene expression at cytotoxic IC50 measured after 48 hrs […] relative to control; format: functional, U-87MG ATCC
How it was run: (§2)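 U87 expression profiling. Cells incubated 48hrs at 37°C, 5% CO₂ with the IC₅₀ concentration, alongside a cisplatin and an untreated control, in triplicate. RNA was isolated by one common protocol and profiled. DEGs were called with DESeq2 (q < 0.05, fold change > 1.5) and expressed as fold change versus untreated.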

U-87 MG [5] = assay: Cell cycle arrest in human U87 cells assessed as change in MCM3 gene expression at cytotoxic IC50 measured after 48 hrs […] relative to control; format: functional, U-87MG ATCC; how it was run: as §2
U-87 MG [6] = assay: Induction of DNA damage in human U87 cells assessed as change in FANCI gene expression at cytotoxic IC50 measured after 48 hrs […] relative to control; format: functional, U-87MG ATCC; how it was run: as §2
U-87 MG [7] = assay: Induction of apoptosis in human U87 cells assessed as apoptotic cells at cytotoxic IC50 measured after 48 hrs by Annexin V-FITC/propidium iodide staining based flow cytometry (reference value: 22.4%); format: functional, U-87MG ATCC
U-87 MG [8] = assay: Induction of apoptosis in human U87 cells assessed as change in ACTB gene expression at cytotoxic IC50 measured after 48 hrs […] relative to control; format: functional, U-87MG ATCC
How it was run: (§3)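 U87 cells grown in MEM with 10% FBS at 37°C, 5% CO2. Cells exposed to IC50 of test compound for 48 hrs, alongside untreated and cisplatin controls, each condition in triplicate. RNA isolated and profiled; differential expression called with DESeq2 (q-value < 0.05, fold change > 1.5), fold change versus untreated.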

U-87 MG [9] = assay: Induction of apoptosis in human U87 cells assessed as change in PMAIP1 gene expression at cytotoxic IC50 measured after 48 hrs […] relative to control; format: functional, U-87MG ATCC; how it was run: as §3
LN-229 [10] = assay: Induction of apoptosis in human LN229 cells assessed as decrease in caspase-3/7 activation at cytotoxic IC50 measured after 5 hrs by caspase-glo 3/7 luminescence assay relative to control; format: functional; design: scale not given: the % may be the effect or the level left
How it was run: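 Cells grown overnight in 96-well format, then given IC50 for 5 hrs at 37°C, 5% CO2, with negative, positive and blank (medium+DMSO+dye) wells. Equilibrated 30 min at room temperature, Caspase-Glo 3/7 reagent added 1:1 in the dark, luminescence read at 1 hr. Fold change = (test−blank)/(control−blank). Triplicate measurements, at least two independent experiments.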

[11] = Inhibition of RTK/PI3K/AKT/mTOR signaling in human U87 cells assessed as down regulation of NAAA gene expression at cytotoxic IC50 measured after 48 hrs relative to control; format: cell-based; settings: U-87MG ATCC
How it was run: (§4)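 Cells were exposed for 48hrs at 37°C in humidified 5% CO₂ to the compound at its previously determined IC₅₀, with Cisplatin at its IC₅₀ and an untreated negative control alongside. Each condition was run in triplicate. RNA was isolated from all samples by the same protocol. Genes were called differentially expressed by DESeq2 at q-value < 0.05 and fold change > 1.5.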

[12] = Inhibition of RTK/PI3K/AKT/mTOR signaling in human U87 cells assessed as down regulation of MAP2 gene expression at cytotoxic IC50 measured after 48 hrs relative to control; format: cell-based; settings: U-87MG ATCC; how it was run: as §4
[13] = Inhibition of RTK/PI3K/AKT/mTOR signaling in human U87 cells assessed as down regulation of COX17 gene expression at cytotoxic IC50 measured after 48 hrs relative to control; format: cell-based; settings: U-87MG ATCC; how it was run: as §3
[14] = Inhibition of RTK/PI3K/AKT/mTOR signaling in human U87 cells assessed as down regulation of DAGLB gene expression at cytotoxic IC50 measured after 48 hrs relative to control; format: cell-based; settings: U-87MG ATCC; how it was run: as §3
[15] = Inhibition of RTK/PI3K/AKT/mTOR signaling in human U87 cells assessed as down regulation of SAFB2 gene expression at cytotoxic IC50 measured after 48 hrs relative to control; format: cell-based; settings: U-87MG ATCC; how it was run: as §4
[16] = Inhibition of RTK/PI3K/AKT/mTOR signaling in human U87 cells assessed as down regulation of DHX30 gene expression at cytotoxic IC50 measured after 48 hrs relative to control; format: cell-based; settings: U-87MG ATCC; how it was run: as §3
[17] = Inhibition of RTK/PI3K/AKT/mTOR signaling in human U87 cells assessed as down regulation of XPO6 gene expression at cytotoxic IC50 measured after 48 hrs relative to control; format: cell-based; settings: U-87MG ATCC; how it was run: as §4
[18] = Inhibition of RTK/PI3K/AKT/mTOR signaling in human U87 cells assessed as up regulation of NFATC4 gene expression at cytotoxic IC50 measured after 48 hrs relative to control; format: cell-based; settings: U-87MG ATCC; how it was run: as §4
[19] = Inhibition of RTK/PI3K/AKT/mTOR signaling in human U87 cells assessed as up regulation of AXL gene expression at cytotoxic IC50 measured after 48 hrs relative to control; format: cell-based; settings: U-87MG ATCC; how it was run: as §4
[20] = Inhibition of RTK/PI3K/AKT/mTOR signaling in human U87 cells assessed as up regulation of lecithin retinol acyltransferase (phosphatidylcholine-retinol O-acyltransferase) gene expression at cytotoxic IC50 measured after 48 hrs relative to control; format: cell-based; settings: U-87MG ATCC
[21] = Inhibition of RTK/PI3K/AKT/mTOR signaling in human U87 cells assessed as up regulation of isoleucyl-tRNA synthetase gene expression at cytotoxic IC50 measured after 48 hrs relative to control; format: cell-based; settings: U-87MG ATCC
[22] = Inhibition of RTK/PI3K/AKT/mTOR signaling in human U87 cells assessed as up regulation of macrophage stimulating 1 receptor gene expression at cytotoxic IC50 measured after 48 hrs relative to control; format: cell-based
[23] = Inhibition of RTK/PI3K/AKT/mTOR signaling in human U87 cells assessed as up regulation of fibroblast growth factor 19 gene expression at cytotoxic IC50 measured after 48 hrs relative to control; format: cell-based
[24] = Inhibition of RTK/PI3K/AKT/mTOR signaling in human U87 cells assessed as up regulation of melanoma inhibitory activity 2 gene expression at cytotoxic IC50 measured after 48 hrs relative to control; format: cell-based; settings: U-87MG ATCC
[25] = Inhibition of RTK/PI3K/AKT/mTOR signaling in human U87 cells assessed as up regulation of MYC gene expression at cytotoxic IC50 measured after 48 hrs relative to control; format: cell-based; settings: U-87MG ATCC; how it was run: as §4
[26] = Inhibition of RTK/PI3K/AKT/mTOR signaling in human U87 cells assessed as up regulation of TTYH3 gene expression at cytotoxic IC50 measured after 48 hrs relative to control; format: cell-based; settings: U-87MG ATCC

CC(=O)C(=NNc1ccccc1C#N)C(C)=O
Activity (U-87 MG [1]): Active | Activity (LN-229 [2]): Active | Activity (LN-229 [3]): Active | fold change (FC) (U-87 MG [4]): -2.899 | fold change (FC) (U-87 MG [5]): 1.427 | fold change (FC) (U-87 MG [6]): 1.708 | Activity (U-87 MG [7]): 68.7% | log2FC (U-87 MG [8]): -1.876 | log2FC (U-87 MG [9]): 1.102 | Activity (LN-229 [10]): 36.1% | log2FC [11]: -1.57 | log2FC [12]: -1.55 | log2FC [13]: -1.13 | log2FC [14]: -0.876 | log2FC [15]: -0.69 | log2FC [16]: -0.431 | log2FC [17]: -0.363 | log2FC [18]: 2.89 | log2FC [19]: 1.89 | log2FC [20]: 1.23 | log2FC [21]: 1.04 | log2FC [22]: 0.723 | log2FC [23]: 0.722 | log2FC [24]: 0.695 | log2FC [25]: 0.54 | log2FC [26]: 0.524
